Data: ChEMBL document CHEMBL3860041, “Synthesis, biological evaluation and molecular modeling study of some new methoxylated 2-benzylthio-quinazoline-4(3H)-ones as nonclassical antifolates” (Bioorg Med Chem Lett, 2016)

Assays:
Type in all cases: functional
[1] = Growth inhibition of human Caki1 cells at 10 uM after 48 hrs by SRB assay relative to control; settings: CAKI-1, 48 h, read-out: GI
Procedure, shortened: (§1)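 NCI 60-cell-line panel, nine tumor subpanels; compounds tested at a single dose of 10 μM in the primary screen.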

[2] = Growth inhibition of human A549 cells at 10 uM after 48 hrs by SRB assay relative to control; settings: A549, 48 h, read-out: GI; procedure, shortened: as §1
[3] = Growth inhibition of human colon cancer cells after 48 hrs by SRB assay; settings: Cancer cell lines
Procedure, shortened: (§2)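 Follow-up NCI panel testing over a 5-log dose range for each cell line. GI50, TGI and LC50 were monitored, with 5-fluorouracil run as the positive control. Values are grouped by tumour subpanel.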

[4] = Growth inhibition of human UACC62 cells at 10 uM after 48 hrs by SRB assay relative to control; settings: UACC-62, 48 h, read-out: GI
Procedure, shortened: (§3)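 Primary screen across the full NCI 60 human tumour cell line panel, which covers nine tumour subpanels. A single dose of 10 μM was applied to each line, and growth was recorded for each cell line.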

[5] = Growth inhibition of human renal cancer cells after 48 hrs by SRB assay; settings: Cancer cell lines; procedure, shortened: as §2
[6] = Growth inhibition of human SK-MEL-2 cells at 10 uM after 48 hrs by SRB assay relative to control; settings: SK-MEL-2, 48 h, read-out: GI; procedure, shortened: as §3
[7] = Growth inhibition of human melanoma cells after 48 hrs by SRB assay; settings: Melanoma cell; procedure, shortened: as §2
[8] = Growth inhibition of human ovarian cancer cells after 48 hrs by SRB assay; settings: Cancer cell lines; procedure, shortened: as §2
[9] = Growth inhibition of human BT549 cells at 10 uM after 48 hrs by SRB assay relative to control; settings: BT-549, 48 h, read-out: GI; procedure, shortened: as §1
[10] = Growth inhibition of human HCT116 cells at 10 uM after 48 hrs by SRB assay relative to control; settings: HCT-116, 48 h, read-out: GI; procedure, shortened: as §1
[11] = Growth inhibition of human HT-29 cells at 10 uM after 48 hrs by SRB assay relative to control; settings: HT-29, 48 h, read-out: GI; procedure, shortened: as §1
[12] = Growth inhibition of human MOLT4 cells at 10 uM after 48 hrs by SRB assay relative to control; settings: MOLT-4, 48 h, read-out: GI; procedure, shortened: as §1
[13] = Growth inhibition of human 786-0 cells at 10 uM after 48 hrs by SRB assay relative to control; settings: 786-0, 48 h, read-out: GI; procedure, shortened: as §1
[14] = Growth inhibition of human U251 cells at 10 uM after 48 hrs by SRB assay relative to control; settings: U-251, 48 h, read-out: GI; procedure, shortened: as §3
[15] = Growth inhibition of human RXF393 cells at 10 uM after 48 hrs by SRB assay relative to control; settings: RXF 393, 48 h, read-out: GI; procedure, shortened: as §1
[16] = Growth inhibition of human NCI-H460 cells at 10 uM after 48 hrs by SRB assay relative to control; settings: NCI-H460, 48 h, read-out: GI; procedure, shortened: as §1
[17] = Growth inhibition of human HL-60(TB) cells at 10 uM after 48 hrs by SRB assay relative to control; settings: HL-60, 48 h, read-out: GI
Procedure, shortened: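 NCI disease-oriented human tumour cell line screen: primary single-dose assay at 10 μM across the full 60-cell-line panel spanning nine tumour subpanels.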

Cancer cell lines [18] = assay: Potency index, ratio of 5-fluorouracil GI50 to compound GI50 for human renal cancer cells
Procedure, shortened: (§4)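 GI50 for each cell line came from NCI panel testing over a 5-log dose range, with 5-fluorouracil tested alongside as the reference drug. The index relates the 5-fluorouracil GI50 to the compound GI50 within each tumour subpanel.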

[19] = Growth inhibition of human K562 cells at 10 uM after 48 hrs by SRB assay relative to control; settings: K562, 48 h, read-out: GI; procedure, shortened: as §1
[20] = Growth inhibition of human Hs 578T cells at 10 uM after 48 hrs by SRB assay relative to control; settings: read-out: GI; procedure, shortened: as §1
[21] = Growth inhibition of human breast cancer cells after 48 hrs by SRB assay; settings: Cancer cell lines; procedure, shortened: as §2
[22] = Growth inhibition of human HOP62 cells at 10 uM after 48 hrs by SRB assay relative to control; settings: HOP-62, 48 h, read-out: GI; procedure, shortened: as §1
[23] = Growth inhibition of human MDA-MB-231 cells at 10 uM after 48 hrs by SRB assay relative to control; settings: MDA-MB-231, 48 h, read-out: GI; procedure, shortened: as §1
[24] = Growth inhibition of human HOP92 cells at 10 uM after 48 hrs by SRB assay relative to control; settings: HOP-92, 48 h, read-out: GI; procedure, shortened: as §1
[25] = Growth inhibition of human SN12C cells at 10 uM after 48 hrs by SRB assay relative to control; settings: read-out: GI; procedure, shortened: as §3
[26] = Growth inhibition of human non-small cell lung cancer cells after 48 hrs by SRB assay; settings: Cancer cell lines; procedure, shortened: as §2
[27] = Growth inhibition of human LOXIMVI cells at 10 uM after 48 hrs by SRB assay relative to control; settings: LOX IMVI, read-out: GI; procedure, shortened: as §1
Cancer cell lines [28] = assay: Potency index, ratio of 5-fluorouracil GI50 to compound GI50 for human non-small cell lung cancer cells; procedure, shortened: as §4
Cancer cell lines [29] = assay: Potency index, ratio of 5-fluorouracil GI50 to compound GI50 for human prostate cancer cells; procedure, shortened: as §4
[30] = Growth inhibition of human NCI/ADR-RES cells at 10 uM after 48 hrs by SRB assay relative to control; settings: read-out: GI; procedure, shortened: as §1
[31] = Growth inhibition of human T47D cells at 10 uM after 48 hrs by SRB assay relative to control; settings: read-out: GI; procedure, shortened: as §3
[32] = Growth inhibition of human OVCAR5 cells at 10 uM after 48 hrs by SRB assay relative to control; settings: OVCAR-5, 48 h, read-out: GI; procedure, shortened: as §1
[33] = Growth inhibition of human SK-MEL-28 cells at 10 uM after 48 hrs by SRB assay relative to control; settings: SK-MEL-28, 48 h, read-out: GI; procedure, shortened: as §3
[34] = Growth inhibition of human UO31 cells at 10 uM after 48 hrs by SRB assay relative to control; settings: UO-31, 48 h, read-out: GI; procedure, shortened: as §3
[35] = Growth inhibition of human OVCAR8 cells at 10 uM after 48 hrs by SRB assay relative to control; settings: OVCAR-8, 48 h, read-out: GI; procedure, shortened: as §1
[36] = Growth inhibition of human NCI-H23 cells at 10 uM after 48 hrs by SRB assay relative to control; settings: NCI-H23, 48 h, read-out: GI; procedure, shortened: as §1
[37] = Growth inhibition of human SF539 cells at 10 uM after 48 hrs by SRB assay relative to control; settings: SF-539, 48 h, read-out: GI; procedure, shortened: as §1

Q: For `COc1cc(CSc2nc3ccc(C)cc3c(=O)n2-c2ccccc2)cc(OC)c1OC`, which inhibition of growth at 10 µM [1] is on record?
A: The inhibition of growth at 10 µM was 72.4%.

Q: And the inhibition of growth at 10 µM [2]?
A: Its inhibition of growth at 10 µM is 60.7%.

Q: And the GI50 [3]?
A: The GI50 was 1.3 µM.

Q: What about the LC50 [3] of the same compound?
A: The LC50 was over 100 µM.

Q: And the TGI [3]?
A: Its TGI is 86.3 µM.

Q: What about the inhibition of growth at 10 µM [4] of the same compound?
A: The inhibition of growth at 10 µM was 79.2%.

Q: And the GI50 [5]?
A: Its GI50 is 4.2 µM.

Q: And the LC50 [5]?
A: The LC50 was over 100 µM.

Q: What about the TGI [5] of the same compound?
A: Its TGI is 76.9 µM.

Q: What about the inhibition of growth at 10 µM [6] of the same compound?
A: Its inhibition of growth at 10 µM is 85.3%.

Q: What about the GI50 [7] of the same compound?
A: The GI50 was 3.9 µM.

Q: What about the LC50 [7] of the same compound?
A: The LC50 was over 100 µM.

Q: What about the TGI [7] of the same compound?
A: The TGI was 82.2 µM.

Q: And the GI50 [8]?
A: The GI50 was 4 µM.

Q: What about the LC50 (50% lethal concentration) [8] of the same compound?
A: The LC50 (50% lethal concentration) was over 100 µM.

Q: And the TGI [8]?
A: Its TGI is 84.6 µM.

Q: And the inhibition of growth at 10 µM [9]?
A: Its inhibition of growth at 10 µM is 80.4%.

Q: And the inhibition of growth at 10 µM [10]?
A: The inhibition of growth at 10 µM was 73.4%.

Q: And the inhibition of growth at 10 µM [11]?
A: Its inhibition of growth at 10 µM is 85.7%.

Q: And the inhibition of growth at 10 µM [12]?
A: Its inhibition of growth at 10 µM is 78.2%.

Q: And the inhibition of growth at 10 µM [13]?
A: The inhibition of growth at 10 µM was 62.4%.

Q: What about the inhibition of growth at 10 µM [14] of the same compound?
A: Its inhibition of growth at 10 µM is 61.5%.

Q: And the inhibition of growth at 10 µM [15]?
A: The inhibition of growth at 10 µM was 85.8%.

Q: And the inhibition of growth at 10 µM [16]?
A: The inhibition of growth at 10 µM was 79.8%.

Q: What about the inhibition of growth at 10 µM [17] of the same compound?
A: The inhibition of growth at 10 µM was 87.8%.

Q: And the RatioGI50 (Cancer cell lines [18])?
A: Its RatioGI50 is 10.

Q: What about the inhibition of growth at 10 µM [19] of the same compound?
A: The inhibition of growth at 10 µM was 89.6%.

Q: What about the inhibition of growth at 10 µM [20] of the same compound?
A: Its inhibition of growth at 10 µM is 71.8%.

Q: What about the GI50 [21] of the same compound?
A: The GI50 was 2.3 µM.

Q: And the LC50 [21]?
A: The LC50 was over 100 µM.

Q: And the TGI [21]?
A: The TGI was 84.3 µM.

Q: What about the inhibition of growth at 10 µM [22] of the same compound?
A: The inhibition of growth at 10 µM was 62.2%.

Q: What about the inhibition of growth at 10 µM [23] of the same compound?
A: Its inhibition of growth at 10 µM is 62.1%.

Q: What about the inhibition of growth at 10 µM [24] of the same compound?
A: Its inhibition of growth at 10 µM is 32.1%.

Q: What about the inhibition of growth at 10 µM [25] of the same compound?
A: Its inhibition of growth at 10 µM is 63%.

Q: And the GI50 [26]?
A: The GI50 was 3 µM.

Q: And the LC50 (concentration killing 50% of cells) [26]?
A: The LC50 (concentration killing 50% of cells) was over 100 µM.

Q: What about the TGI [26] of the same compound?
A: The TGI was 87 µM.

Q: What about the inhibition of growth at 10 µM [27] of the same compound?
A: The inhibition of growth at 10 µM was 64%.

Q: What about the RatioGI50 (Cancer cell lines [28]) of the same compound?
A: Its RatioGI50 is 10.

Q: And the RatioGI50 (Cancer cell lines [29])?
A: Its RatioGI50 is 10.

Q: And the inhibition of growth at 10 µM [30]?
A: The inhibition of growth at 10 µM was 82.2%.

Q: What about the inhibition of growth at 10 µM [31] of the same compound?
A: The inhibition of growth at 10 µM was 71.8%.

Q: What about the inhibition of growth at 10 µM [32] of the same compound?
A: The inhibition of growth at 10 µM was 53.6%.

Q: What about the inhibition of growth at 10 µM [33] of the same compound?
A: The inhibition of growth at 10 µM was 47.9%.

Q: What about the inhibition of growth at 10 µM [34] of the same compound?
A: Its inhibition of growth at 10 µM is 75.9%.

Q: What about the inhibition of growth at 10 µM [35] of the same compound?
A: Its inhibition of growth at 10 µM is 47.2%.

Q: And the inhibition of growth at 10 µM [36]?
A: Its inhibition of growth at 10 µM is 78%.

Q: And the inhibition of growth at 10 µM [37]?
A: Its inhibition of growth at 10 µM is 96.5%.
